Values after ≈ are worked out from the molar mass of the structure shown. Active and inactive are the calls of the source. No cut-off for these calls is given here.
Experiments:
Staphylococcus aureus [1] = experiment: Antibacterial activity against multidrug resistant Staphylococcus aureus 49589; format: functional
Outline: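 Broth microdilution MIC following CLSI. Compounds were predissolved in DMSO and tested as serial 2-fold dilutions at final 100 to 0.4 µg/mL. Inoculum was 5 × 10⁵ CFU/mL, and plates were read after 18 h at 37 °C.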

Escherichia coli [2] = experiment: Antibacterial activity against Escherichia coli tolC CGSC 5633; format: functional
[3] = test system: Staphylococcus epidermidis; experiment: Antibacterial activity against Staphylococcus epidermidis CIP 105777; format: functional
Escherichia coli [4] = experiment: Inhibition of RNA polymerase sigma-70 transcription in Escherichia coli at 10 uM; format: functional
CHO = experiment: Cytotoxicity against CHO cells; format: cell-based, Cricetulus griseus; details: chinese hamster
Outline: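 CHO cells grown in RPMI with 5% fetal calf serum, then exposed to compounds 24 h at 37 °C without serum. MTT added at 300 µg/mL final, 3 h at 37 °C dark; acidified isopropanol added, 1 h at room temperature; OD at 595 nm.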

Bacillus anthracis = experiment: Antibacterial activity against Bacillus anthracis 9131; format: functional
Staphylococcus aureus [5] = experiment: Antibacterial activity against Staphylococcus aureus CIP 76.25; format: functional
[6] = test system: Staphylococcus epidermidis; experiment: Antibacterial activity against Staphylococcus epidermidis RP62A; format: functional
Streptococcus pneumoniae = experiment: Antibacterial activity against Streptococcus pneumoniae CIP 103566; format: functional
Clostridioides difficile = experiment: Antibacterial activity against Clostridium difficile DSM 1296; format: functional

| Compound | Activity (Staphylococcus aureus [1]) | MIC (Escherichia coli [2]) [µg/mL] | MIC [3] [µg/mL] | inhibition at 10 µM (Escherichia coli [4]) [%] | Activity (CHO) | also measured |
| --- | --- | --- | --- | --- | --- | --- |
| GENTAMICIN | inactive | – | – | – | – | – |
| C[C@@H]1O[C@@H]1P(=O)(O)O | Active | – | – | – | – | – |
| CCN1CCN(C(=O)N[C@@H](C(=O)N[C@@H]2C(=O)N3[C@@H]2SC(C)(C)[C@@H]3C(=O)O)c2ccccc2)C(=O)C1=O | inactive | – | – | – | – | – |
| O=C(O)c1ccc(-c2ccc(/C=C3\Sc4ccccc4C3=O)o2)cc1 | – | > 100 | > 100 | 30 | >= 100 ug ml-1 | – |
| C=CCN1C(=O)/C(=C/c2ccc(-c3ccc(OP(=O)(O)O)cc3)o2)SC1=S | – | ≥ 100 | ≥ 100 | – | 50 µg/mL | – |
| CC1(C)S[C@@H]2[C@H](NC(=O)[C@H](N)c3ccc(O)cc3)C(=O)N2[C@H]1C(=O)O | inactive | – | – | – | – | – |
| CCC[C@@H]1C[C@@H](C(=O)N[C@@H]([C@H]2O[C@H](SC)[C@H](O)[C@@H](O)[C@H]2O)[C@H](C)Cl)N(C)C1 | inactive | – | – | – | – | – |
| O=C1NC(=S)S/C1=C\c1ccc(-c2ccc(C(=O)O)cc2)o1 | – | ≥ 100 | ≥ 100 | 82 | >= 100 ug ml-1 | – |
| C=CCN1C(=O)/C(=C/c2ccc(-c3ccc(C(=O)OC)cc3)o2)SC1=S | – | ≥ 100 | ≥ 100 | 10 | >= 100 ug ml-1 | – |
| NC[C@H]1O[C@H](O[C@H]2[C@H](O)[C@@H](O[C@H]3O[C@H](CO)[C@@H](O)[C@H](N)[C@H]3O)[C@H](N)C[C@@H]2N)[C@H](N)C[C@@H]1O | inactive | – | – | – | – | – |
| CC1(C)S[C@@H]2[C@H](NC(=O)Cc3ccccc3)C(=O)N2[C@H]1C(=O)O | inactive | – | – | – | – | – |
| C=CCN1C(=O)/C(=C/c2ccc(-c3cc(N)cc(C(=O)O)c3)o2)SC1=S | – | ≥ 100 | ≥ 100 | 71 | >= 100 ug ml-1 | – |
| C#CCN1C(=O)S/C(=C\c2ccc(-c3ccc(C(=O)O)cc3)o2)C1=O | – | > 100 | > 100 | 100 | >= 100 ug ml-1 | – |
| C=CCN1C(=O)/C(=C/c2ccc(-c3ccc([N+](=O)[O-])cc3)o2)SC1=S | – | ≥ 100 | ≥ 100 | 3 | >= 100 ug ml-1 | – |
| O=C1NC(=O)/C(=C/c2ccc(-c3ccc(C(=O)O)cc3)o2)N1 | – | ≥ 100 | ≥ 100 | 55 | >= 100 ug ml-1 | – |
| O=C(O)c1cccc(-c2ccc(C=C3C(=O)c4ccccc4C3=O)o2)c1 | – | 50 (≈ 145 µM) | 50 (≈ 145 µM) | 72 | 50 µg/mL | – |
| CO[C@H]1/C=C/O[C@@]2(C)Oc3c(C)c(O)c4c(O)c(c(/C=N/N5CCN(C)CC5)c(O)c4c3C2=O)NC(=O)/C(C)=C\C=C\[C@H](C)[C@H](O)[C@@H](C)[C@@H](O)[C@@H](C)[C@H](OC(C)=O)[C@@H]1C | inactive | – | – | – | – | – |
| C=CCN1C(=O)S/C(=C\c2ccc(-c3ccc(C(=O)O)cc3)o2)C1=O | – | ≥ 100 | ≥ 100 | 75 | >= 100 ug ml-1 | – |
| Cc1onc(-c2ccccc2)c1C(=O)N[C@@H]1C(=O)N2[C@@H]1SC(C)(C)[C@@H]2C(=O)O | inactive | – | – | – | – | – |
| C=CCN1C(=O)/C(=C/c2ccc(-c3cccc(N)c3)o2)SC1=S | – | ≥ 100 | ≥ 100 | 11 | >= 100 ug ml-1 | – |

| Compound | Activity (Staphylococcus aureus [1]) | MIC (Escherichia coli [2]) [µg/mL] | MIC [3] [µg/mL] | inhibition at 10 µM (Escherichia coli [4]) [%] | Activity (CHO) | also measured |
| --- | --- | --- | --- | --- | --- | --- |
| CCn1cc(C(=O)O)c(=O)c2cc(F)c(N3CCNCC3)cc21 | inactive | – | – | – | – | – |
| C=CCN1C(=O)/C(=C/c2ccc(Cc3ccc(C(=O)O)cc3)o2)SC1=S | – | ≥ 100 | ≥ 100 | 63 | >= 100 ug ml-1 | – |
| CN[C@H](CC(C)C)C(=O)N[C@H]1C(=O)N[C@@H](CC(N)=O)C(=O)N[C@H]2C(=O)N[C@H]3C(=O)N[C@H](C(=O)N[C@H](C(=O)O)c4cc(O)cc(O)c4-c4cc3ccc4O)[C@H](O)c3ccc(c(Cl)c3)Oc3cc2cc(c3O[C@@H]2O[C@H](CO)[C@@H](O)[C@H](O)[C@H]2O[C@H]2C[C@](C)(N)[C@H](O)[C@H](C)O2)Oc2ccc(cc2Cl)[C@H]1O | Active | – | – | – | – | – |
| CC[C@H]1OC(=O)[C@H](C)[C@@H](O[C@H]2C[C@@](C)(OC)[C@@H](O)[C@H](C)O2)[C@H](C)[C@@H](O[C@@H]2O[C@H](C)C[C@H](N(C)C)[C@H]2O)[C@](C)(O)C[C@@H](C)C(=O)[C@H](C)[C@@H](O)[C@]1(C)O | inactive | – | – | – | – | – |
| C=CCN1C(=O)/C(=C/c2ccc(-c3ccc(S(=O)(=O)O)cc3)o2)SC1=S | – | ≥ 100 | ≥ 100 | 9 | >= 100 ug ml-1 | – |
| Cc1nnc(SCC2=C(C(=O)O)N3C(=O)[C@@H](NC(=O)Cn4cnnn4)[C@H]3SC2)s1 | inactive | – | – | – | – | – |
| CC(=O)/N=C1\NC(=O)/C(=C/c2ccc(-c3ccc(C(=O)O)cc3)o2)S1 | – | ≥ 100 | ≥ 100 | 98 | >= 100 ug ml-1 | – |
| C=CCN1C(=O)/C(=C/c2ccc(-c3cccc(C(F)(F)F)c3)o2)SC1=S | – | ≥ 100 | ≥ 100 | – | >= 100 ug ml-1 | – |
| CC(=O)O[C@H]1C[C@@]2(C)[C@@H](C[C@@H](O)[C@H]3[C@@]4(C)CC[C@@H](O)[C@@H](C)[C@@H]4CC[C@@]32C)/C1=C(\CCC=C(C)C)C(=O)O | Active | – | – | – | – | – |
| C=CCN1C(=O)/C(=C/c2ccc(-c3ccccc3C(=O)O)o2)SC1=S | – | ≥ 100 | ≥ 100 | 72 | >= 100 ug ml-1 | – |
| C=CCN1C(=O)/C(=C/c2ccc(-c3cccc(Cl)c3)o2)SC1=S | – | 12.5 (≈ 34.5 µM) | ≥ 100 | 76 | >= 100 ug ml-1 | – |
| O=C(O)CN1C(=O)/C(=C/c2ccc(-c3cccc(C(=O)O)c3)o2)SC1=S | – | ≥ 100 | ≥ 100 | 17 | >= 100 ug ml-1 | – |
| CC1COc2c(N3CCN(C)CC3)c(F)cc3c(=O)c(C(=O)O)cn1c23 (centres undefined) | inactive | – | – | – | – | – |
| CN(C)[C@@H]1C(O)=C(C(N)=O)C(=O)[C@@]2(O)C(O)=C3C(=O)c4c(O)cccc4[C@@](C)(O)[C@H]3C[C@@H]12 | inactive | – | – | – | – | – |
| COCCN1C(=O)N/C(=C\c2ccc(-c3cccc(C(=O)O)c3)o2)C1=O | – | ≥ 100 | ≥ 100 | 85 | >= 100 ug ml-1 | – |
| C=CCN1C(=O)/C(=C/c2ccc(-c3ccc4c(c3)C(=O)OC4)o2)SC1=S | – | ≥ 100 | ≥ 100 | 5 | 50 µg/mL | – |
| CN1C(=O)/C(=C/c2ccc(-c3cccc(C(=O)O)c3)o2)SC1=S | – | > 100 | > 100 | 89 | >= 100 ug ml-1 | – |
| C=CCN1C(=O)/C(=C/c2ccc(-c3ccc(C(=O)NO)cc3)o2)SC1=S | – | 25 (≈ 64.7 µM) | ≥ 100 | 100 | >= 100 ug ml-1 | MIC (Bacillus anthracis): 50 µg/mL (≈ 129 µM); MIC (Staphylococcus aureus [5]): ≥ 100 µg/mL; MIC [6]: ≥ 100 µg/mL; MIC (Streptococcus pneumoniae): 25 µg/mL (≈ 64.7 µM); MIC (Staphylococcus aureus [1]): ≥ 100 µg/mL; MIC (Clostridioides difficile): ≥ 100 µg/mL |
| NCC[C@H](O)C(=O)N[C@@H]1C[C@H](N)[C@@H](O[C@H]2O[C@H](CN)[C@@H](O)[C@H](O)[C@H]2O)[C@H](O)[C@H]1O[C@H]1O[C@H](CO)[C@@H](O)[C@H](N)[C@H]1O | inactive | – | – | – | – | – |

— ChEMBL document CHEMBL1148734, “Structure-activity relationships of phenyl-furanyl-rhodanines as inhibitors of RNA polymerase with antibacterial activity on biofilms” (J Med Chem, 2007)
